Results on one molecule are retold here after ChEMBL document CHEMBL4480390, “Cink4T, a quinazolinone-based dual inhibitor of Cdk4 and tubulin polymerization, identified via ligand-based virtual screening, for efficient anticancer therapy” (Eur J Med Chem, 2019).

Active and inactive are the calls of the source. No cut-off for these calls is given here. A value given as a limit tells only on which side of the number the result lay.

Test [1] deals with A549. Kind of test: Cell cycle arrest in human A549 cells assessed as ratio of G1 to S phase at 1.6 uM measured after 18 hrs by propidium iodide staining based flow cytometry (reference value: 2.7). The class given is functional.
Test [2] deals with CDK2/Cyclin A2 (Homo sapiens, UniProt P24941). As to the kind of experiment: Inhibition of human full length N-terminal GST-fused CDK2 (M1 to L298 residues)/human full length Cyclin-A2 (M1 to L432 residues) expressed in Sf9 cells using histone H1 as substrate measured after 1 hr by ADP-glo luminescence assay.
Test [3] concerns the target T1, Cyclin-dependent kinase 4/cyclin D1 (Homo sapiens) (UniProt P11802+P24385). As to the kind of experiment: Inhibition of CDK4/cyclin D1 in human T47D cells assessed as reduction in phosphorylation of pRb at Ser807/11 residues at 0.75 uM measured after 18 hrs by Western blot analysis. The test is classed as cell-based. The essentials:
(§1)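 T47D cells left untreated or treated 18 h at 0.75 or 1.5 µM. Western blots probed with phospho-specific pRb antibodies (Ser780, Ser795, Ser807/811) and a total-pRb antibody; HRP-conjugated secondary for detection.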

Test [4] deals with T47D. As to the kind of experiment: Cell cycle arrest in human T47D cells assessed as accumulation at G0/G1 phase at 1.5 uM treated 18 hrs post serum-starvation measured after 18 hrs in presence of fresh medium containing FBS by propidium iodide staining based flow cytometry (reference value: 60.3%). The class given is functional.
Test [5] relates to Calu-1. Kind of test: Cell cycle arrest in human Calu1 cells assessed as accumulation at G0/G1 phase at 0.9 uM treated 18 hrs post serum-starvation measured after 18 hrs in presence of fresh medium containing FBS by propidium iodide staining based flow cytometry (reference value: 69.2%). The test is classed as functional.
The test system of test [6] is A549. Kind of test: Cell cycle arrest in human A549 cells assessed as accumulation at G2/M phase at 0.8 uM treated 32 hrs post mimosine addition measured after 18 hrs in presence of fresh medium by propidium iodide staining based flow cytometry (reference value: 14%). The class given is functional.
In test [7] the target is Cyclin-dependent kinase 4/cyclin D1 (Homo sapiens, UniProt P11802). Kind of test: Inhibition of recombinant human N-terminal GST-tagged CDK4 (S4 to E303 residues)/Cyclin D1 (Q4 to I295 residues) expressed in sf9 cells using RBCTF as substrate measured after 1 hr by ADP-glo luminescence assay. The gist of the method:
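ADP-Glo luminescence assay of Cdk4–cyclin D1 with RBCTF substrate, 200 ng enzyme, ATP 125 µM (2.5x working mix), Tris/MgCl2/BSA/DTT/MnCl2 buffer, 1 h at 21°C, then two 40-min reagent steps. IC50 from a four-parameter variable-slope sigmoidal fit of inhibition against concentration; mean ± SD from three independent experiments.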

Test [8] has as its system T47D. Kind of test: Cell cycle arrest in human T47D cells assessed as accumulation at sub-G1 phase at 0.75 uM measured after 18 hrs by propidium iodide staining based flow cytometry relative to control. The test is classed as functional.
The subject of test [9] is T47D. As to the kind of experiment: Cell cycle arrest in human T47D cells assessed as ratio of G1 to S phase at 0.75 uM measured after 18 hrs by propidium iodide staining based flow cytometry (reference value: 2.65). The class given is functional.
The test system of test [10] is Calu-1. As to the kind of experiment: cells. The note with it: Homo sapiens, Calu-1, 72 h.
The target of test [11] is T2, Cytochrome P450 1A2 (Homo sapiens, UniProt P05177).
T2 sequence (P05177 whole entry): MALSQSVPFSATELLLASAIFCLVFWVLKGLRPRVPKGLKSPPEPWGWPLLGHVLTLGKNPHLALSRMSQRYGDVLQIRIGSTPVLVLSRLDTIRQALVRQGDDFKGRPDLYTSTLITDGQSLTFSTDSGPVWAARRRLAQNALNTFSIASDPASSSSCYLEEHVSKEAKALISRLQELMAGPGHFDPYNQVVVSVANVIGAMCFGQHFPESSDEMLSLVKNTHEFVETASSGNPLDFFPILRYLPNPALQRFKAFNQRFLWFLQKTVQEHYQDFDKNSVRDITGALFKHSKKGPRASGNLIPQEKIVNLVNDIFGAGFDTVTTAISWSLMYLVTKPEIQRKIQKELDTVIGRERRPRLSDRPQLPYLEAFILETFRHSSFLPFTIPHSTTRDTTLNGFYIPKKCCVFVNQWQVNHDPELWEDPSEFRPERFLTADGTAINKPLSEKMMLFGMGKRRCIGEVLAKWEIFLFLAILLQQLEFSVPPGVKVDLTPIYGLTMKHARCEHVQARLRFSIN
Kind of test: Inhibition of recombinant human CYP1A2 expressed in baker's yeast-derived microsomes using 3-cyano-7-ethoxycoumarin as substrate by fluorescence assay. The test is classed as ADME.

Test [12] concerns the target T1, Cyclin-dependent kinase 4/cyclin D1 (Homo sapiens). As to the kind of experiment: Inhibition of CDK4/cyclin D1 in human T47D cells assessed as reduction in phosphorylation of pRb at Ser807/11 residues at 1.5 uM measured after 18 hrs by Western blot analysis. The test is classed as cell-based. The essentials:
as §1

For test [13], the system named is MDA-MB-468. Kind of test: Cell cycle arrest in human MDA-MB-468 cells assessed as ratio of G1 to S phase at 10.85 uM measured after 18 hrs by propidium iodide staining based flow cytometry (reference value: 2.17). The test is classed as functional.
For test [14], the system named is T47D. As to the kind of experiment: cells. The note with it: Homo sapiens, 72 h.
For test [15], the target named is Tubulin (Sus scrofa) (UniProt P02554+P02550). Kind of test: Inhibition of porcine tubulin polymerization at 5 uM incubated for 1 min by fluorescence based assay. The test is classed as protein assay. The gist of the method:
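Compounds added from 10x stocks in duplicate and warmed at 37°C ≤1 min. Ice-cold tubulin pre-mix then added. Fluorescent reporter read at ex 360/em 460 nm for 60 min. Paclitaxel served as enhancer control, CaCl2 as inhibitor control.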

Test [16] concerns Calu-1. Kind of test: Cell cycle arrest in human Calu1 cells assessed as increase in accumulation at S phase at 1.8 uM treated 18 hrs post serum-starvation measured after 18 hrs in presence of fresh medium containing FBS by propidium iodide staining based flow cytometry relative to control. The class given is functional.
The test system of test [17] is A549. Kind of test: Cell cycle arrest in human A549 cells assessed as ratio of G1 to S phase at 0.8 uM treated 32 hrs post mimosine addition measured after 18 hrs in presence of fresh medium by propidium iodide staining based flow cytometry (reference value: 2.5). The test is classed as functional.
For test [18], the system named is A549. As to the kind of experiment: Cell cycle arrest in human A549 cells assessed as accumulation at G0/G1 phase at 0.8 uM treated 32 hrs post mimosine addition measured after 18 hrs in presence of fresh medium by propidium iodide staining based flow cytometry (reference value: 58%). The class given is functional.
Test [19] concerns T47D. Kind of test: Cell cycle arrest in human T47D cells assessed as increase in accumulation at S phase at 1.5 uM treated 18 hrs post serum-starvation measured after 18 hrs in presence of fresh medium containing FBS by propidium iodide staining based flow cytometry relative to control. The test is classed as functional.
In test [20] the test system is A549. As to the kind of experiment: Effect on CDK1 expression in human A549 cells at 0.8 to 1.6 uM measured after 18 hrs by Western blot analysis. The test is classed as functional, cell-based.
In test [21] the target is T1, Cyclin-dependent kinase 4/cyclin D1 (Homo sapiens). As to the kind of experiment: Inhibition of CDK4/cyclin D1 in human T47D cells assessed as reduction in phosphorylation of pRb at Ser780 residues at 0.75 to 1.5 uM measured after 18 hrs by Western blot analysis. The test is classed as cell-based. The essentials: as §1
For test [22], the system named is A549. Kind of test: Cell cycle arrest in human A549 cells assessed as accumulation at S phase at 1.6 uM measured after 18 hrs by propidium iodide staining based flow cytometry (reference value: 21%). The test is classed as functional.

Sequence of Cyclin-dependent kinase 4/cyclin D1 (P11802 whole entry, the tested form may be a part): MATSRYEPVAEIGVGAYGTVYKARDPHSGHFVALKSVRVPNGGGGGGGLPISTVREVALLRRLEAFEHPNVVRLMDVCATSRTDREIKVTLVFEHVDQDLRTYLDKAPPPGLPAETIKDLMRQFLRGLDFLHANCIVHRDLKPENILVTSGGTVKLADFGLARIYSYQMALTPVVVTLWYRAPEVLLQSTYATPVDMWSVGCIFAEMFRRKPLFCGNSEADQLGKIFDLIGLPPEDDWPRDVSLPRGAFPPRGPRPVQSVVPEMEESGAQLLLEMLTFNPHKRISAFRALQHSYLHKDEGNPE
Sequence of Cyclin-dependent kinase 4/cyclin D1 (P24385 whole entry, further chain, the tested form may be a part): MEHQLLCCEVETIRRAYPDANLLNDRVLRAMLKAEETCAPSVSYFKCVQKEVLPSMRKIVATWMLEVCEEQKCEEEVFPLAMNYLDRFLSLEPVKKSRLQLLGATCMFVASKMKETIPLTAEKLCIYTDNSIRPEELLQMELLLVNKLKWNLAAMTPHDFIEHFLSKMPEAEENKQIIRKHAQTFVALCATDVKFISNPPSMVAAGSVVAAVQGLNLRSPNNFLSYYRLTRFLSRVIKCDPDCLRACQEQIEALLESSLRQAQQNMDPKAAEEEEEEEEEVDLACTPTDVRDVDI
Sequence of Tubulin (Sus scrofa) (P02550 whole entry, looked up): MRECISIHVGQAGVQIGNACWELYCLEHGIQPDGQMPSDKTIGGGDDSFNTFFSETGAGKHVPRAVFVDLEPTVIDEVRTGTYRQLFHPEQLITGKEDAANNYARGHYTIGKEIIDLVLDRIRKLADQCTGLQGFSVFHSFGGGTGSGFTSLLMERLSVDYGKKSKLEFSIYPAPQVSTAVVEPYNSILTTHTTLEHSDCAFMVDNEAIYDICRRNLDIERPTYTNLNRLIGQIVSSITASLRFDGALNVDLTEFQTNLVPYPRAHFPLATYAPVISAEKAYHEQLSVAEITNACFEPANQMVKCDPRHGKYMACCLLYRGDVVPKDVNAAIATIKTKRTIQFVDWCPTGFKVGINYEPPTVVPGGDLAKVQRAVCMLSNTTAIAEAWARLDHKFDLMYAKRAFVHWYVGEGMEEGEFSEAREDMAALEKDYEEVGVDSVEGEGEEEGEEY
Sequence of Tubulin (Sus scrofa) (P02554 whole entry, looked up): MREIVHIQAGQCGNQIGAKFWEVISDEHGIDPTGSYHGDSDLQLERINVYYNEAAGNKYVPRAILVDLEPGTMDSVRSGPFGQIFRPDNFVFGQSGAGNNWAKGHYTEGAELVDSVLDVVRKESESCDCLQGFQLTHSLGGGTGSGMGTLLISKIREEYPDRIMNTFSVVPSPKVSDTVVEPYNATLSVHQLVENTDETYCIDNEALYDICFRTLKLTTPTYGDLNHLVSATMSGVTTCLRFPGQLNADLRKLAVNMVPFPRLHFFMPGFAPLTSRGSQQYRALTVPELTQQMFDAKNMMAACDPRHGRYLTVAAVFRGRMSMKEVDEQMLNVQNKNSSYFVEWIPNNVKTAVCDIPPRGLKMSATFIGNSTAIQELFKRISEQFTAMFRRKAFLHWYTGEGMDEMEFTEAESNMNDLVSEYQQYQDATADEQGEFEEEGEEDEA

With `O=C(COc1ccc(-c2nc3ccccc3c(=O)[nH]2)cc1)Nc1cccc(Cl)c1`, the Ratio in test [1] is recorded as 0.75; in test [9] it was 22; in test [13] it was 3.46; in [17], 1.07. In addition, the results for the IC50 in [2], in [7] and in [11] were above 100 µM, 470 nM and above 5 µM, respectively. Further, the inhibition entry in test [3] was “inactive”. Moreover, the Activity is listed as 68.1% in test [4]; 75% in test [5]; 35% in test [6]; 0% in [8]; -0.8% in test [16]; 36% in [18]. Moreover, the Activity in [19] turned out to be 5.3%; in test [22] it was 16%. Moreover, the values for the EC50 in [10] and in test [14] were 900 nM and 750 nM, respectively. Further, the inhibition entry in test [12], in [15] and in test [21] was “Active” throughout. Moreover, the outcome in [20] was inactive.
